Results: ChEMBL document CHEMBL1123109, “Alkyl esters of 3-adenin-9-yl-2-hydroxypropanoic acid: a new class of broad-spectrum antiviral agents” (1985)
Values after ≈ are worked out from the molar mass of the structure shown.

Legend:
Assay type in all cases: functional
Vero = assay: Cytotoxic concentration against Vero cells.; details: Chlorocebus sabaeus
Procedure, shortened: (§1)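 Uninfected cells were incubated with compound for the same duration as the matching antiviral assay. The minimum cytotoxic concentration is the lowest one causing a microscopically detectable change in normal cell morphology.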

Oryctolagus cuniculus [1] = organism: Oryctolagus cuniculus; assay: Inhibitory effects on DNA, RNA, and Protein synthesis in rabbit kidney cells was evaluated for incorporation of [5-3H]-Urd; details: read-out: ID50 (the source's name)
[2] = test system: Vesicular stomatitis virus; assay: Inhibition of Vesicular stomatitis virus induced cytopathicity in PRK cells.
HeLa = assay: Cytotoxic concentration against HeLa cells.; details: Homo sapiens; procedure, shortened: as §1
Poliovirus 1 = assay: Inhibition of polio virus 1 induced cytopathicity in HeLa cells.; details: Enterovirus C
Coxsackievirus B4 = assay: Inhibition of Coxsackie B4 virus induced cytopathicity in HeLa cells.; details: Enterovirus B
PRK = assay: Cytotoxic concentration against PRK cells.; details: Oryctolagus cuniculus; procedure, shortened: as §1
Human respirovirus 3 = assay: Inhibition of parainfluenza virus-3 induced cytopathicity in vero cells.
[3] = test system: Vesicular stomatitis virus; assay: Inhibition of Vesicular stomatitis virus induced cytopathicity in BS-C-1 cells.
Procedure, shortened: (§2)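 Vesicular stomatitis virus was inoculated at 100 CCID50 (100× the dose infecting 50% of cells) in each cell type: human embryonic skin-muscle fibroblasts, LR-strain trisomy-21 fibroblasts, HEp-2, CV-1, BS-C-1, Balb/3T3, RK13, human kidney, HeLa and Vero. CPE was read at 1–2 days in every cell type, once complete in untreated infected controls. The MIC is the concentration giving a 50% reduction in cytopathogenicity.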

[4] = test system: Vesicular stomatitis virus; assay: Inhibition of Vesicular stomatitis virus induced cytopathicity in BALB/3T3 cells.; details: in Mus musculus; procedure, shortened: as §2
HK [5] = assay: Minimum inhibitory concentration which is required to reduce virus-induced cytopathogenicity by 50% against Vesicular stomatitis virus in human kidney (HK) cells; procedure, shortened: as §2
[6] = test system: Mammalian orthoreovirus 1; assay: Inhibition of Reo virus-1 induced cytopathicity in vero cells.
[7] = test system: Vesicular stomatitis virus; assay: Inhibition of Vesicular stomatitis virus induced cytopathicity in Vero cells.; procedure, shortened: as §2
Oryctolagus cuniculus [8] = organism: Oryctolagus cuniculus; assay: Inhibitory effects on DNA, RNA, and Protein synthesis in rabbit kidney cells was evaluated for incorporation of [4,5-3H]leucine; details: read-out: ID50 (the source's name)
[9] = test system: Vesicular stomatitis virus; assay: Inhibition of Vesicular stomatitis virus induced cytopathicity in HeLa cells.; procedure, shortened: as §2
[10] = test system: Vesicular stomatitis virus; assay: Inhibition of Vesicular stomatitis virus induced cytopathicity in HEp-2 cells.; procedure, shortened: as §2
[11] = test system: Vesicular stomatitis virus; assay: Inhibition of Vesicular stomatitis virus induced cytopathicity in E6SM cells.; procedure, shortened: as §2
Oryctolagus cuniculus [12] = organism: Oryctolagus cuniculus; assay: Inhibitory effects on DNA, RNA, and Protein synthesis in rabbit kidney cells was evaluated for incorporation of [methyl-3H]dThd]; details: read-out: ID50 (the source's name)
Sindbis virus = assay: Inhibition of Sindbis virus induced cytopathicity in vero cells.
Measles morbillivirus = assay: Inhibition of Measles virus induced cytopathicity in vero cells.
Human alphaherpesvirus 1 = assay: Inhibition of HSV-1 induced cytopathicity in PRK cells.
[13] = test system: Vesicular stomatitis virus; assay: Inhibition of Vesicular stomatitis virus induced cytopathicity in RK13 cells.; procedure, shortened: as §2
Vaccinia virus = assay: Inhibition of Vaccinia virus induced cytopathicity in PRK cells.; details: Orthopoxvirus vaccinia
HK [14] = assay: Minimum inhibitory concentration which is required to reduce virus-induced cytopathogenicity by 50% against Vesicular stomatitis virus in human kidney; procedure, shortened: as §2
[15] = test system: Vesicular stomatitis virus; assay: Inhibition of Vesicular stomatitis virus induced cytopathicity in CV-1 cells.; procedure, shortened: as §2
[16] = test system: Vesicular stomatitis virus; assay: Inhibition of Vesicular stomatitis virus induced cytopathicity in T-21 cells.; procedure, shortened: as §2
HK [17] = assay: Minimum inhibitory concentration which is required to reduce virus-induced cytopathogenicity by 50% against Vesicular stomatitis virus in human kidney,; procedure, shortened: as §2

Row | Structure (SMILES) | MCC (Vero) [µg/mL] | IC50 (Oryctolagus cuniculus [1]) [µg/mL] | MIC [2] [µg/mL] | MCC (HeLa) [µg/mL] | MIC (Poliovirus 1) [µg/mL] | MIC (Coxsackievirus B4) [µg/mL] | MCC (PRK) [µg/mL] | MIC (Human respirovirus 3) [µg/mL] | MIC [3] [µg/mL] | MIC [4] [µg/mL] | MIC [6] [µg/mL] | MIC [7] [µg/mL] | MIC [9] [µg/mL] | MIC [10] [µg/mL] | MIC [11] [µg/mL] | MIC (Sindbis virus) [µg/mL] | MIC (Measles morbillivirus) [µg/mL] | MIC (Human alphaherpesvirus 1) [µg/mL] | MIC [13] [µg/mL] | MIC (Vaccinia virus) [µg/mL] | other results
1 | COC(=O)C(O)Cn1cnc2c(N)ncnc21 (stereo not given) | > 400 | 350 (≈ 1480 µM) | 3 (≈ 12.6 µM) | > 400 | > 400 | > 400 | > 400 | 20 (≈ 84.3 µM) | 150 (≈ 632 µM) | 300 (≈ 1260 µM) | 200 (≈ 843 µM) | > 400 | 70 (≈ 295 µM) | 3 (≈ 12.6 µM) | 30 (≈ 126 µM) | > 400 | 40 (≈ 169 µM) | > 400 | 1 (≈ 4.22 µM) | 7 (≈ 29.5 µM) | MIC (HK [5]): > 400 µg/mL; IC50 (Oryctolagus cuniculus [8]): > 400 µg/mL; IC50 (Oryctolagus cuniculus [12]): > 400 µg/mL
2 | CCCCCCCCOC(=O)C(O)Cn1cnc2c(N)ncnc21 (stereo not given) | 200 | – | 7 (≈ 20.9 µM) | 100 | > 100 | > 100 | 100 | 15 (≈ 44.7 µM) | > 100 | 100 (≈ 298 µM) | 7 (≈ 20.9 µM) | 100 (≈ 298 µM) | 1 (≈ 2.98 µM) | 2 (≈ 5.96 µM) | 7 (≈ 20.9 µM) | 30 (≈ 89.4 µM) | 70 (≈ 209 µM) | > 100 | 30 (≈ 89.4 µM) | 7 (≈ 20.9 µM) | MIC (HK [14]): 15 µg/mL (≈ 44.7 µM); MIC [15]: > 100 µg/mL; MIC [16]: 0.5 µg/mL (≈ 1.49 µM)
3 | Nc1ncnc2c1ncn2C[C@H](O)CO [(S)-DHPA] | > 400 | > 400 | 15 (≈ 71.7 µM) | > 400 | > 400 | > 400 | > 400 | 20 (≈ 95.6 µM) | > 400 | > 400 | 200 (≈ 956 µM) | 200 (≈ 956 µM) | 30 (≈ 143 µM) | 4 (≈ 19.1 µM) | 15 (≈ 71.7 µM) | > 400 | 30 (≈ 143 µM) | > 400 | 150 (≈ 717 µM) | 30 (≈ 143 µM) | MIC (HK [17]): 50 µg/mL (≈ 239 µM); MIC [15]: > 400 µg/mL; IC50 (Oryctolagus cuniculus [8]): > 400 µg/mL; MIC [16]: 20 µg/mL (≈ 95.6 µM); IC50 (Oryctolagus cuniculus [12]): > 326 µg/mL
